Measurements reported in ChEMBL document CHEMBL1127633, “Cyclic beta-casomorphin analogues with mixed mu agonist/delta antagonist properties: synthesis, pharmacological characterization, and conformational aspects” (J Med Chem, 1994).
Residues, ends and D or L forms follow the SMILES beside them.

How the values were obtained:
[1] = target: Mu-type opioid receptor (Rattus norvegicus, UniProt P33535); test: Binding affinity for mu opioid receptors by displacement of [3H]-DAMGO from rat brain membrane binding site
Chain of Mu-type opioid receptor (P33535 whole entry): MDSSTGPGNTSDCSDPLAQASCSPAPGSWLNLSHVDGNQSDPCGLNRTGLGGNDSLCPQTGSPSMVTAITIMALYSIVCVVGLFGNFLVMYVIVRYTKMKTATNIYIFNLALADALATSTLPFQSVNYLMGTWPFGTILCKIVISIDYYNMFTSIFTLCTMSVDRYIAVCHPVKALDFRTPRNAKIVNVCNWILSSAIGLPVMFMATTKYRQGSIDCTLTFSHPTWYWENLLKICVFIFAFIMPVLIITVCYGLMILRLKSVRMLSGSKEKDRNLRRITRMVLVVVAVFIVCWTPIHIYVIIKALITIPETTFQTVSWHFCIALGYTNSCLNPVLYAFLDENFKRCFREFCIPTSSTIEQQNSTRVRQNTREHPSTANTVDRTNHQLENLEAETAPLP

[2] = species: Cavia porcellus; test: In vitro inhibition of electrically evoked contractions of the guinea pig ileum (GPI); type: functional
Method in brief: (§1)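 Electrically evoked contractions of isolated tissue preparations. Each preparation had its own log dose-response curve with [Leu5]enkephalin as standard. Test IC50 values were normalized to that standard. Mean of three to six determinations ± SEM. Partial agonists are reported as % maximal inhibition of contraction at high concentrations.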

[3] = species: Mus musculus; test: In vitro inhibition of electrically evoked contractions of the mouse vas deferens (MVD); type: functional; method in brief: as §1
[4] = target: Delta-type opioid receptor (Rattus norvegicus, UniProt P33533); test: Binding affinity for delta opioid receptors was determined by displacement of [3H]DSLET from rat brain membrane binding site
Chain of Delta-type opioid receptor (P33533 whole entry): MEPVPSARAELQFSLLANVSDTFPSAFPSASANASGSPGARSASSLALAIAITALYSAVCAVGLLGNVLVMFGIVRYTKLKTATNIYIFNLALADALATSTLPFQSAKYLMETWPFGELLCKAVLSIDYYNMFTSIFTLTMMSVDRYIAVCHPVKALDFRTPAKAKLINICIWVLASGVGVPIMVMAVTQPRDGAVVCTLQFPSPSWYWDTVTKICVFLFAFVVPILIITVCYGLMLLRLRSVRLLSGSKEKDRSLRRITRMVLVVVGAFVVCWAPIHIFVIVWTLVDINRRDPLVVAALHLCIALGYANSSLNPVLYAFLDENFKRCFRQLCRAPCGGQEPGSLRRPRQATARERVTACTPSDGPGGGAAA
Method in brief: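 Rat brain membranes incubated 2 h at 0 °C with 0.78 nM [3H]DSLET. IC50 read from dose-displacement curves. […] Mean of three to six determinations ± SEM.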

N[C@@H](Cc1ccc(O)cc1)C(=O)N[C@@H]1CCCNC(=O)CNC(=O)[C@H]2CCCN2C(=O)[C@H](Cc2c[nH]c3ccccc23)NC1=O
Ki [1]: 2.09 nM
IC50 [2]: 27.5 nM
IC50 [3]: 16.1 nM
Ki [4]: 10.3 nM

N[C@@H](Cc1ccc(O)cc1)C(=O)N[C@@H]1CCCNC(=O)CNC(=O)[C@H]2CCCN2C(=O)[C@H](Cc2ccccc2)NC1=O
Ki [1]: 0.881 nM
IC50 [2]: 2.14 nM
IC50 [3]: 4.98 nM
Ki [4]: 13.2 nM

N[C@@H](Cc1ccc(O)cc1)C(=O)N[C@@H]1CCCNC(=O)CNC(=O)[C@H]2CCCN2C(=O)[C@H](Cc2ccc3ccccc3c2)NC1=O
IC50 [2]: 384 nM

N[C@@H](Cc1ccc(O)cc1)C(=O)N[C@@H]1CCNC(=O)CNC(=O)[C@H]2CCCN2C(=O)[C@H](Cc2ccc3ccccc3c2)NC1=O
Ki [1]: 6.41 nM
IC50 [2]: 353 nM
IC50 [3]: 1000 nM
Ki [4]: 70.8 nM

N[C@@H](Cc1ccc(O)cc1)C(=O)N[C@@H]1CCCNC(=O)CNC(=O)[C@H]2CCCN2C(=O)[C@H](Cc2cccc3ccccc23)NC1=O
Ki [1]: 3.42 nM
IC50 [2]: 14.9 nM
IC50 [3]: 29.9 nM
Ki [4]: 23.6 nM

N[C@@H](Cc1ccc(O)cc1)C(=O)N[C@@H]1CCCNC(=O)[C@H]2CCCN2C(=O)[C@H](Cc2ccc3ccccc3c2)NC1=O
Ki [1]: 2.74 nM
IC50 [2]: 11.8 nM
IC50 [3]: 32.2 nM
Ki [4]: 28.3 nM

NC(=O)[C@H](Cc1ccccc1)NC(=O)[C@H](Cc1ccccc1)NC(=O)[C@@H]1Cc2ccccc2CN1C(=O)[C@@H](N)Cc1ccc(O)cc1 (HELM PEPTIDE1{Y.[Tic].F.F.[am]}$$$$V2.0)
IC50 [2]: 1700 nM

N[C@@H](Cc1ccc(O)cc1)C(=O)NC1CCCNC(=O)CNC(=O)[C@@H]2CCCN2C(=O)[C@H](Cc2ccccc2)NC1=O (single isomer, unassigned)
Ki [1]: 3.99 nM
IC50 [2]: 13.4 nM
IC50 [3]: 69.9 nM
Ki [4]: 1280 nM

N[C@@H](Cc1ccc(O)cc1)C(=O)NC1CCCNC(=O)CNC(=O)[C@@H]2CCCN2C(=O)[C@H](Cc2ccc3ccccc3c2)NC1=O (single isomer, unassigned)
Ki [1]: 81.3 nM
IC50 [2]: 1220 nM
IC50 [3]: 10000 nM
Ki [4]: 2140 nM
